The results in this text go back to ChEMBL document CHEMBL1126072, “Hydantoin bioisosteres. In vivo active spiro hydroxy acetic acid aldose reductase inhibitors” (J Med Chem, 1992).

Molecules are shown by their SMILES. pIC50: −log10 of the molar value. A value given as a limit tells only on which side of the number the result lay.

Test [1] deals with Rattus norvegicus. Description: Inhibition of sorbitol accumulation in sciatic nerves from streptozotocin-diabetic rats dosed at 3*100 mg/kg over 27h. Type of test: functional, Sciatic nerve. An outline of the steps:
(§1)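 Male Sprague-Dawley rats (180–220 g, 42–54 days) made diabetic with streptozotocin 85 mg/kg at 0 h. Oral gavage at 4, 7 and 24 h, dose quoted per time point. Sciatic nerve sorbitol measured with sorbitol dehydrogenase/NAD in pH 9.4 glycine. Mean (±SEM) percent inhibition against untreated diabetic controls, Student's t test on absolute sorbitol.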

Test [2] concerns the target T1, Aldo-keto reductase family 1 member B1 (Homo sapiens, UniProt P15121). Description: Inhibitory activity against human placental aldose reductase.
Test [3] has as its system Rattus norvegicus. Description: Effective dose was tested against the inhibition of sorbitol accumulation in sciatic nerves from streptozotocin-diabetic rats dosed at 3*25 mg/kg over 27h. The format is functional. The note with it: Sciatic nerve.
Test [4] has as its target T1, Aldo-keto reductase family 1 member B1. Description: (§2) ARI(aldose reductase inhibitor) enantiospecificity against human placental aldose reductase. An outline of the steps:
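Partially purified human placental enzyme (buffer homogenate, 33000g spin, pooled peak fractions, frozen). Rate of NADPH oxidation read at 340 nm, 25 °C, 12 min, in 50 mM phosphate pH 7.1 with 0.4 M NH4SO4, 0.067 mM NADPH, 1.0 mM dl-glyceraldehyde; enzyme at 4 milliunits. Molar IC50 ± SD over n experiments, from log-linear fit with common slope.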

The subject of test [5] is Rattus norvegicus. Nature of the test: In vivo inhibition of sorbitol accumulation in sciatic nerves from streptozotocin-diabetic rats dosed at 3*25 mg/kg over 27h. Type of test: functional, Sciatic nerve.
The test system of test [6] is Rattus norvegicus. Description: In vivo inhibition of sorbitol accumulation in sciatic nerves from streptozotocin-diabetic rats dosed at 1*25 mg/kg over 5 days. Type of test: functional, Sciatic nerve.
For test [7], the system named is Rattus norvegicus. Description: Nerve concentration at 3h after the last dose of 25 mg/kg for 5 days. The format is functional.
Test [8] has as its target T1, Aldo-keto reductase family 1 member B1. Nature of the test: Compound was tested in vitro for its inhibitory activity against human placental aldose reductase.
Test [9] has as its system Rattus norvegicus. Description: Plasma concentration at 3h after the last dose of 25 mg/kg for 5 days. Type of test: functional.
For test [10], the system named is Rattus norvegicus. Description: Inhibition of sorbitol accumulation in sciatic nerves from streptozotocin-diabetic rats dosed at 3*25 mg/kg over 27h. The format is functional, Sciatic nerve.
Test [11] concerns Rattus norvegicus. Description: In vivo inhibition of sorbitol accumulation in sciatic nerves from streptozotocin-diabetic rats dosed over 5 days. at a dose of 10 mg/kg. Type of test: functional. The note with it: Sciatic nerve, 120 h.
For test [12], the system named is Rattus norvegicus. Description: In vivo inhibition of sorbitol accumulation in sciatic nerves from streptozotocin-diabetic rats dosed over 5 days. at a dose of 5 mg/kg. The format is functional. The note with it: Sciatic nerve, 120 h. An outline of the steps:
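Rats made diabetic with iv streptozotocin 85 mg/kg. From day 7, oral gavage once daily for 5 days. Animals killed 3 h after the last dose. Sorbitol in neutralized perchloric acid extracts of 25-mg sciatic nerve portions measured with sheep liver sorbitol dehydrogenase and NAD in pH 9.4 glycine. Percent inhibition against diabetic controls.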

Test [13] concerns Rattus norvegicus. Nature of the test: In vivo inhibition of sorbitol accumulation in sciatic nerves from streptozotocin-diabetic rats dosed over 27 h. at a dose of 25 mg/kg. The format is functional. To be noted: Sciatic nerve.
For test [14], the system named is Rattus norvegicus. Nature of the test: In vivo inhibition of sorbitol accumulation in sciatic nerves from streptozotocin-diabetic rats given three doses over 27 h. at a dose of 2.5 mg/kg. Type of test: functional. The note with it: Sciatic nerve. An outline of the steps: as §1
Test [15] relates to Rattus norvegicus. Description: In vivo inhibition of sorbitol accumulation in sciatic nerves from streptozotocin-diabetic rats dosed over 5 days. at a dose of 25 mg/kg. Type of test: functional. To be noted: Sciatic nerve, 120 h.
Test [16] has as its system Rattus norvegicus. Nature of the test: In vivo inhibition of sorbitol accumulation in sciatic nerves from streptozotocin-diabetic rats dosed over 27 h. at a dose of 10 mg/kg. Type of test: functional. The note with it: Sciatic nerve.
Test [17] deals with Rattus norvegicus. Description: In vivo inhibition of sorbitol accumulation in sciatic nerves from streptozotocin-diabetic rats dosed over 5 days. at a dose of 2.5 mg/kg. Type of test: functional. The note with it: Sciatic nerve, 120 h.
For test [18], the system named is Rattus norvegicus. Description: In vivo inhibition of sorbitol accumulation in sciatic nerves from streptozotocin-diabetic rats dosed over 27 h. at a dose of 5 mg/kg. Type of test: functional. The note with it: Sciatic nerve.
The test system of test [19] is Rattus norvegicus. Nature of the test: Inhibition of sorbitol accumulation in sciatic nerves from streptozotocin-diabetic rats dosed at 3*50 mg/kg over 27h. Type of test: functional, Sciatic nerve. In outline:
as §1

The species entered for test [20] is Rattus norvegicus. Description: animal or person. To be noted: Sciatic nerve, 27 h, read-out: Inhibition.
Test [21] has as its target T1, Aldo-keto reductase family 1 member B1. Described as §2. The source holds these as a separate data set.
The species entered for test [22] is Rattus norvegicus. Nature of the test: animal or person. To be noted: Sciatic nerve, 120 h, read-out: Inhibition.
The subject of test [23] is Rattus norvegicus. Nature of the test: In vivo inhibition of sorbitol accumulation in sciatic nerves from streptozotocin-diabetic rats given one dose per day over 5 days at a dose of 25 mg/kg.

Consider `O=C(O)C[C@]1(O)CCOc2ccc(F)cc21`, for which the Inhibition in test [1] came to 61%. Besides, the pIC50 in test [2] is 6.22. In addition, the ED50 in test [3] turned out to be 71.4 mg/kg.

On to `C[C@@H]1C[C@@](O)(CC(=O)O)c2cc(Cl)c(Cl)cc2O1` (stereo in doubt; 18), for which the results for the pIC50 in [4], in [8] and in [2] were 6.81, 6.85 and 6.74, respectively. For the same molecule, the Inhibition in [5] was determined as 53%; in [6], 39%; in test [10], 91%. Besides, the values for the Tissue levels in [7] and in test [9] were 6.01 µg/mL and 19.7 µg/mL, respectively. In test [3], it took a dose of 8.06 mg/kg to reach the 50% effect level (ED50).

On to `O=C(O)Cc1nn(Cc2ccc(Br)cc2F)c(=O)c2ccccc12` [PONALRESTAT], for which the inhibition in vivo at 10 mg/kg in test [11] and in test [16] was 81% each time. Moreover, the inhibition in vivo at 5 mg/kg worked out at 60% in test [12] and 57% in [18]. The figures for the inhibition in vivo at 25 mg/kg in test [13] and in test [15] were 85% and 88%, respectively. Besides, the inhibition in vivo at 2.5 mg/kg worked out at 12% in test [14] and 0% in [17].

Regarding `CC1(C)C[C@@](O)(CC(=O)O)c2cc(F)ccc2O1`, the Inhibition in [1] was found to be 56%. In test [2], this molecule had a pIC50 of 5.46. Further, the ED50 in test [3] was found to be 83.2 mg/kg.

Turning to `C[C@@H]1C[C@@](O)(CC(=O)O)c2cc(F)ccc2O1`, the Inhibition in test [19] was determined as 81%; in test [5] it was 22%; in test [6] it was 13%; in test [1] it was 92%; in test [10] it was 56%. Moreover, the pIC50 in test [8] was 6.51; in test [2], 6.70. The Tissue levels in [9] was less than 0.5 µg/mL. Further, the ED50 in [3] was found to be 23 mg/kg.

For the molecule `C[C@@H]1C[C@@](O)(CC(=O)O)c2cc(F)c(Cl)cc2O1` (stereo in doubt; 60), the inhibition in vivo at 10 mg/kg in [11] came out at 69%; in test [16], 88%. The inhibition in vivo at 2.5 mg/kg in test [20] came to 39%; in [17], 19%. Moreover, the pIC50 in test [21] was 7.34. Also, the inhibition in vivo at 25 mg/kg in test [13] came to 98%; in test [15], 97%. Further, the inhibition in vivo at 5 mg/kg in [22] worked out at 52%; in test [18], 61%.

For the molecule `C[C@@H]1C[C@@](O)(CC(=O)O)c2cc(Cl)c(Cl)cc2O1` (stereo in doubt; 58), the inhibition in vivo at 10 mg/kg in [11] is 68%; in [16], 70%. In addition, the inhibition in vivo at 5 mg/kg in [12] amounted to 34%; in test [18], 60%. Also, the Inhibition in [23] is recorded as 78%. For the same molecule, the inhibition in vivo at 25 mg/kg in test [13] was determined as 89%. Also, the inhibition in vivo at 2.5 mg/kg in [14] amounted to 49%; in test [17], 31%. This molecule also showed a pIC50 in test [2] of 7.29.

What is called Inhibition is the percentage by which the read-out fell short of the control. High values mean a strong effect, low ones a weak effect. For orientation: pIC50 means the negative decadic logarithm of the IC50, by convention in mol/L. Read a high pIC50 as a low IC50. One may read the ED50 as the midpoint of the dose-response relation. Lower therefore signals greater potency.
